Laboratory results reported in ChEMBL document CHEMBL4251587, “Synthesis and antimicrobial activity of amino acid and peptide derivatives of mycophenolic acid” (2018).
Converted amounts (≈) assume the structure as drawn. The source made the active and inactive calls. The rule behind the calls is not given here. Non-standard residues stand in square brackets, D forms with d. Residues, ends and D or L forms follow the SMILES beside them. *: point of attachment. Mycophenolyl = COc1c(C)c2c(c(O)c1C/C=C(\C)CCC(=O)*)C(=O)OC2; Arg(NO2) = N=C(NCCC[CH](N)C(=O)O)N[N+](=O)[O-]; βAla = NCCC(=O)O

How the values were obtained:
Format in all cases: functional
Staphylococcus aureus [1] = assay: Antibacterial activity against methicillin-resistant Staphylococcus aureus ATCC 43300 after 18 to 20 hrs by spectrophotometry based microdilution method
Outline: (§1)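 Broth microdilution in MHB II following EUCAST. Log-phase cultures diluted 1:1000, then 50-fold in saline to McFarland 0.5, giving 10^4 cells/ml per well. Compounds (stock in 6% DMSO) twofold serially diluted. Incubation 35 ± 1 °C, 18–20 h. OD600 plus visual read; MIC50/MIC90 = 50%/90% growth arrest. Resazurin (0.015%, 37 °C, 2 h, dark) confirmation. 3 replicates, 3 independent experiments.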

Staphylococcus aureus [2] = assay: Antibacterial activity against methicillin-sensitive Staphylococcus aureus ATCC 25923 after 18 to 20 hrs by spectrophotometry based microdilution method; outline: as §1
Klebsiella pneumoniae [3] = assay: Antibacterial activity against ESBL positive Klebsiella pneumoniae ATCC 700603 after 18 to 20 hrs by spectrophotometry based microdilution method
Outline: (§2)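 Broth microdilution in Mueller Hinton Broth II following EUCAST. Log-phase cultures were diluted to McFarland 0.5, and 104 cells/ml went into 2-fold serial dilutions of compound (stock in 6% DMSO). Incubation was 35 ± 1 °C for 18–20 h, read at OD600 and visually. MIC50 and MIC90 were taken as the concentrations giving 50% and 90% growth arrest. Resazurin (0.015%, 2 h, 37 °C, dark) confirmed the result. 3 replicates in 3 independent experiments.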

Pseudomonas aeruginosa [4] = assay: Antibacterial activity against Pseudomonas aeruginosa ATCC 27853 after 18 to 20 hrs by spectrophotometry based microdilution method; outline: as §2
Acinetobacter baumannii = assay: Antibacterial activity against Acinetobacter baumannii ATCC 17978 after 18 to 20 hrs by spectrophotometry based microdilution method
Escherichia coli [5] = assay: Antibacterial activity against Escherichia coli ATCC 8739 after 18 to 20 hrs by spectrophotometry based microdilution method; outline: as §2
Escherichia coli [6] = assay: Antibacterial activity against Escherichia coli ATCC 8739 at 375 uM after 18 to 20 hrs by spectrophotometry based microdilution method relative to untreated control; conditions: ATCC 8739, ATCC 8739, read-out: GI
Outline: (§3)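 Growth inhibition at a single compound concentration in the EUCAST broth microdilution setup: Mueller Hinton Broth II, 104 cells/ml from log-phase culture, compound stock in 6% DMSO. After 35 ± 1 °C for 18–20 h, OD600 was compared with the untreated growth control. ">" marks 10–50% inhibition and ">>" marks under 10% inhibition. 3 replicates, 3 independent experiments.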

Pseudomonas aeruginosa [7] = assay: Antibacterial activity against Pseudomonas aeruginosa ATCC 27853 assessed as inhibition of bacterial growth at 1500 uM after 18 to 20 hrs by spectrophotometry based microdilution method relative to untreated control; conditions: read-out: GI; outline: as §3
Escherichia coli [8] = assay: Antibacterial activity against Escherichia coli ATCC 8739 assessed as inhibition of bacterial growth at 1500 uM after 18 to 20 hrs by spectrophotometry based microdilution method relative to untreated control; conditions: ATCC 8739, ATCC 8739, read-out: GI; outline: as §3
Escherichia coli [9] = assay: Antibacterial activity against Escherichia coli ATCC 8739 at 750 uM after 18 to 20 hrs by spectrophotometry based microdilution method relative to untreated control; conditions: ATCC 8739, ATCC 8739, read-out: GI; outline: as §3
Klebsiella pneumoniae [10] = assay: Antibacterial activity against ESBL positive Klebsiella pneumoniae ATCC 700603 assessed as inhibition of bacterial growth at 375 uM after 18 to 20 hrs by spectrophotometry based microdilution method relative to untreated control; conditions: read-out: GI; outline: as §3
Staphylococcus aureus [11] = assay: Antibacterial activity against methicillin-sensitive Staphylococcus aureus ATCC 25923 assessed as inhibition of bacterial growth at 187.5 uM after 18 to 20 hrs by spectrophotometry based microdilution method relative to untreated control; conditions: read-out: GI; outline: as §3

Compound	MIC50 (Staphylococcus aureus [1])	MIC50 (Staphylococcus aureus [2])	MIC50 (Klebsiella pneumoniae [3])	MIC50 (Pseudomonas aeruginosa [4])	MIC50 (Acinetobacter baumannii)	MIC50 (Escherichia coli [5])	inhibition of growth at 1500 µM (Pseudomonas aeruginosa [7])	also measured
COC(=O)[C@@H](CCCNC(=N)N[N+](=O)[O-])NC(=O)CC/C(C)=C/Cc1c(O)c2c(c(C)c1OC)COC2=O	inactive	inactive	inactive					
COC(=O)C(NC(=O)CC/C(C)=C/Cc1c(O)c2c(c(C)c1OC)COC2=O)C(=O)OC	256 µg/mL (≈ 570 µM)	256 µg/mL (≈ 570 µM)	128 µg/mL (≈ 285 µM)	inactive	256 µg/mL (≈ 570 µM)	256 µg/mL (≈ 570 µM)		
COC(=O)C[C@H](NC(=O)CC/C(C)=C/Cc1c(O)c2c(c(C)c1OC)COC2=O)C(=O)OC	32 µg/mL (≈ 69 µM)	32 µg/mL (≈ 69 µM)	256 µg/mL (≈ 552 µM)	inactive	256 µg/mL (≈ 552 µM)	256 µg/mL (≈ 552 µM)		
CC[C@H](C)[C@H](NC(=O)CC/C(C)=C/Cc1c(O)c2c(c(C)c1OC)COC2=O)C(=O)O		inactive			inactive			inhibition of growth at 375 µM (Escherichia coli [6]): 10 to 50%
COc1c(C)c2c(c(O)c1C/C=C(\C)CCC(=O)N[C@H](CCCNC(=N)N[N+](=O)[O-])C(=O)O)C(=O)OC2	inactive	inactive	inactive				10 to 50%	inhibition of growth at 1500 µM (Escherichia coli [8]): 10 to 50%
COC(=O)[C@@H](NC(=O)CC/C(C)=C/Cc1c(O)c2c(c(C)c1OC)COC2=O)C(C)O (stereo partly specified)	32 µg/mL (≈ 73.5 µM)	8 µg/mL (≈ 18.4 µM)	256 µg/mL (≈ 588 µM)	inactive	256 µg/mL (≈ 588 µM)	256 µg/mL (≈ 588 µM)		
COc1c(C)c2c(c(O)c1C/C=C(\C)CCC(=O)N[C@@H](CCCNC(=N)N[N+](=O)[O-])C(=O)O)C(=O)OC2	inactive	inactive	inactive	inactive				inhibition of growth at 750 µM (Escherichia coli [9]): 10 to 50%
COc1c(C)c2c(c(O)c1C/C=C(\C)CCC(=O)N[C@H](C(=O)O)[C@@H](C)O)C(=O)OC2	inactive	inactive					10 to 50%	inhibition of growth at 750 µM (Escherichia coli [9]): 10 to 50%; inhibition of growth at 375 µM (Klebsiella pneumoniae [10]): 10 to 50%
COC(=O)C(NC(=O)C(CCCCNC(=O)CCN)NC(=O)C1CCCN1C(=O)C(CCCNC(=N)N[N+](=O)[O-])NC(=O)CC/C(C)=C/Cc1c(O)c2c(c(C)c1OC)COC2=O)C(C)O (stereo unspecified) (Mycophenolyl-[Arg(NO2)]PK(βAla)T-OMe; configuration not given here)	32 µg/mL (≈ 34.3 µM)	32 µg/mL (≈ 34.3 µM)	32 µg/mL (≈ 34.3 µM)	inactive	128 µg/mL (≈ 137 µM)	256 µg/mL (≈ 274 µM)		
COc1c(C)c2c(c(O)c1C/C=C(\C)CCC(=O)O)C(=O)OC2 [MYCOPHENOLIC ACID]	750 µg/mL (≈ 2340 µM)		128 µg/mL (≈ 400 µM)		128 µg/mL (≈ 400 µM)		10 to 50%	inhibition of growth at 187.5 µM (Staphylococcus aureus [11]): 10 to 50%; MIC90 (Escherichia coli [5]): 750 µg/mL (≈ 2340 µM)
CCC(C)[C@H](NC(=O)CC/C(C)=C/Cc1c(O)c2c(c(C)c1OC)COC2=O)C(=O)OC (stereo partly specified)	256 µg/mL (≈ 572 µM)	16 µg/mL (≈ 35.8 µM)	256 µg/mL (≈ 572 µM)	inactive	256 µg/mL (≈ 572 µM)	256 µg/mL (≈ 572 µM)		
COc1c(C)c2c(c(O)c1C/C=C(\C)CCC(=O)N[C@@H](C(=O)O)[C@@H](C)O)C(=O)OC2	inactive	inactive	inactive				10 to 50%	inhibition of growth at 1500 µM (Escherichia coli [8]): 10 to 50%
COc1c(C)c2c(c(O)c1C/C=C(\C)CCC(=O)N[C@@H](CC(=O)O)C(=O)O)C(=O)OC2	inactive	inactive	inactive				10 to 50%	inhibition of growth at 750 µM (Escherichia coli [9]): 10 to 50%
NC[C@H]1O[C@H](O[C@H]2[C@H](O)[C@@H](O[C@H]3O[C@H](CO)[C@@H](O)[C@H](N)[C@H]3O)[C@H](N)C[C@@H]2N)[C@H](O)[C@@H](O)[C@@H]1O [KANAMYCIN]			inactive	1500 µg/mL (≈ 3100 µM)	inactive			MIC90 (Staphylococcus aureus [1]): 125 µg/mL (≈ 258 µM); MIC90 (Staphylococcus aureus [2]): 7.8 µg/mL (≈ 16.1 µM); MIC90 (Escherichia coli [5]): 15.6 µg/mL (≈ 32.2 µM)
COC(=O)[C@H](NC(=O)CC/C(C)=C/Cc1c(O)c2c(c(C)c1OC)COC2=O)C(C)O (stereo partly specified)	inactive	inactive	inactive				10 to 50%	inhibition of growth at 1500 µM (Escherichia coli [8]): 10 to 50%
COC(=O)[C@H](CCCNC(=N)N[N+](=O)[O-])NC(=O)CC/C(C)=C/Cc1c(O)c2c(c(C)c1OC)COC2=O	64 µg/mL (≈ 120 µM)	32 µg/mL (≈ 59.8 µM)	64 µg/mL (≈ 120 µM)	inactive	128 µg/mL (≈ 239 µM)	256 µg/mL (≈ 478 µM)		
CC1(C)S[C@@H]2[C@H](NC(=O)[C@H](N)c3ccccc3)C(=O)N2[C@H]1C(=O)O [AMPICILLIN]								MIC90 (Staphylococcus aureus [1]): 128 µg/mL (≈ 366 µM); MIC90 (Pseudomonas aeruginosa [4]): 256 µg/mL (≈ 733 µM); MIC90 (Staphylococcus aureus [2]): 0.125 µg/mL (≈ 0.358 µM); MIC90 (Klebsiella pneumoniae [3]): 128 µg/mL (≈ 366 µM); MIC90 (Acinetobacter baumannii): 2 µg/mL (≈ 5.72 µM); MIC90 (Escherichia coli [5]): 8 µg/mL (≈ 22.9 µM)
COC(=O)C(NC(=O)C(CCCCNC(=O)CN)NC(=O)C1CCCN1C(=O)C(CCCNC(=N)N[N+](=O)[O-])NC(=O)CC/C(C)=C/Cc1c(O)c2c(c(C)c1OC)COC2=O)C(C)O (stereo unspecified) (Mycophenolyl-[Arg(NO2)]PK(Gly)T-OMe; configuration not given here)	64 µg/mL (≈ 69.6 µM)	64 µg/mL (≈ 69.6 µM)	16 µg/mL (≈ 17.4 µM)	inactive	128 µg/mL (≈ 139 µM)	256 µg/mL (≈ 279 µM)		
